# In ChEMBL document CHEMBL1127294, “Development of a model for the delta opioid receptor pharmacophore. 1. Conformationally restricted Tyr1 replacements in the cyclic delta receptor selective tetrapeptide Tyr-c[D-Cys-Phe-D-Pen]OH (JOM-13)” (J Med Chem, 1994):
# Peptide text beside a SMILES is read from it.
# Columns and labels:
# Mu-type opioid receptor [1] = target: T1, Mu-type opioid receptor (Cavia porcellus, UniProt P97266); assay: Displacement of [3H]DAMGO from mu opioid receptor of guinea pig brain membrane
# [2] = target: Delta-type opioid receptor (Mus musculus, UniProt P32300); assay: Inhibitory concentration against delta opioid receptor in mouse vas deferens assay; format: tissue-based
# Summary of the method: (§1)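 Electrically stimulated tissue in Krebs bicarbonate, 37 °C, 95% O2/5% CO2, 0.1 Hz, supramaximal voltage. MVD used male ICR mouse vas deferens, Mg-free buffer, 0.5 g tension, 2.0 ms pulses. GPI used male Hartley guinea pig ileum myenteric plexus strips, 1 g tension, 0.4 ms pulses. Cumulative agonist doses, 3 min each. IC50 from Hill fit to mean inhibition data, 2–4 tissues.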
# Mu-type opioid receptor [3] = target: T1, Mu-type opioid receptor; assay: Inhibitory concentration of compound against mu opioid receptor in guinea pig ileum assay; format: tissue-based; summary of the method: as §1
# [4] = target: Opioid receptors; mu & delta (UniProt P41143+P35372); assay: Ratio of IC50 against mu opioid to IC50 against delta opioid receptor; summary of the method: as §1
# Sequence of Opioid receptors; mu & delta (P35372 whole entry, looked up): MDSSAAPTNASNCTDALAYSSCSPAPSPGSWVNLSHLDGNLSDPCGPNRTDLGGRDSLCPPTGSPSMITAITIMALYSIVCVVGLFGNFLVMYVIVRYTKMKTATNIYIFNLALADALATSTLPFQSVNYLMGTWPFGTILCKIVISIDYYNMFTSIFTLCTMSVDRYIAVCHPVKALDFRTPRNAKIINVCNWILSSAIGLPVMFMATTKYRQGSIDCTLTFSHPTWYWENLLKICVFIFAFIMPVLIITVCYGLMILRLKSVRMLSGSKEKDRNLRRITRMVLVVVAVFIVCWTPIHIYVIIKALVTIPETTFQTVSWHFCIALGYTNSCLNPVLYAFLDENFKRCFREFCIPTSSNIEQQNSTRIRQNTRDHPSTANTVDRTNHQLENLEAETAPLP
# Sequence of Opioid receptors; mu & delta (P41143 whole entry, looked up): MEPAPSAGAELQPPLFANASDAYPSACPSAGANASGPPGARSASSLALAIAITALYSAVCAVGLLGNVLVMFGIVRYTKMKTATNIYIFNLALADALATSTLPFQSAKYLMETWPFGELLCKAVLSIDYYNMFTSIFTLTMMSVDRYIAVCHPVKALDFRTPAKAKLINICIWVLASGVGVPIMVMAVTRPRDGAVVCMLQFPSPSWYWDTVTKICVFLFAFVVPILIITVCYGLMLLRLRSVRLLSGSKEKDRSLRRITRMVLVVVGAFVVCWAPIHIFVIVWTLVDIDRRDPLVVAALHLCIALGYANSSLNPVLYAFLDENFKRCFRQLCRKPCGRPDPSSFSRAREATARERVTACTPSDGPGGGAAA
# T1 sequence (P97266 whole entry): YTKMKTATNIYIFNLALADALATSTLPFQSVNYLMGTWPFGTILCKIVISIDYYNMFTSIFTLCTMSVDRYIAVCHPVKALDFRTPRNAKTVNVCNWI
# Sequence of Delta-type opioid receptor (P32300 whole entry): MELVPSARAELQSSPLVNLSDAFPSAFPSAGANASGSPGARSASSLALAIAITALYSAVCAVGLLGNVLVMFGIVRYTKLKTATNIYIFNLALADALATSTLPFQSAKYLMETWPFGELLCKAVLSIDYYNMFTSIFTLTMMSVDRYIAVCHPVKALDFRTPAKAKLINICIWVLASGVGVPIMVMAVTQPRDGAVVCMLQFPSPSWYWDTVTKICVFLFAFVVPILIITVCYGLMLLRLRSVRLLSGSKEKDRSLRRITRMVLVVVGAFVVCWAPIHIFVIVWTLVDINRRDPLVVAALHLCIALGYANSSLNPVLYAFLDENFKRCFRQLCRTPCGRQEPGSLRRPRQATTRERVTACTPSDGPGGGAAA
SMILES,Ki (Mu-type opioid receptor [1]),IC50 [2],IC50 (Mu-type opioid receptor [3]),Ratio [4]
"CC1(C)SSC[C@H](NC(=O)C2NCC[C@H]2c2ccc(O)cc2)C(=O)N[C@@H](Cc2ccccc2)C(=O)N[C@@H]1C(=O)O (single isomer, unassigned)",4440 nM,–,–,–
"CC1(C)SSC[C@H](NC(=O)C2(N)Cc3ccc(O)cc3C2)C(=O)N[C@@H](Cc2ccccc2)C(=O)N[C@@H]1C(=O)O (single isomer, unassigned)",> 10000 nM,–,–,–
CC1(C)SSC[C@H](NC(=O)[C@@H](N)Cc2ccc(O)cc2)C(=O)N[C@@H](Cc2ccccc2)C(=O)N[C@@H]1C(=O)O,–,4.2 nM,–,–
CC1(C)SSC[C@H](NC(=O)[C@]2(N)CCc3cc(O)ccc3C2)C(=O)N[C@@H](Cc2ccccc2)C(=O)N[C@@H]1C(=O)O,230 nM,110 nM,1800 nM,16
"CC1(C)SSC[C@H](NC(=O)[C@@](C)(N)Cc2ccc(O)cc2)C(=O)N[C@@H](Cc2ccccc2)C(=O)N[C@@H]1C(=O)O (HELM PEPTIDE1{[C[C@](N)(Cc1ccc(O)cc1)C(=O)[*:2]].C.F.[Pen]}$PEPTIDE1,PEPTIDE1,2:R3-4:R3$$$V2.0)",> 10000 nM,–,–,–
"CC1(C)SSC[C@H](NC(=O)C2NCC[C@@H]2c2ccc(O)cc2)C(=O)N[C@@H](Cc2ccccc2)C(=O)N[C@@H]1C(=O)O (single isomer, unassigned)",10000 nM,–,–,–
CC1(C)SSC[C@H](NC(=O)[C@H]2NCC[C@@H]2c2ccc(O)cc2)C(=O)N[C@@H](Cc2ccccc2)C(=O)N[C@@H]1C(=O)O,110 nM,1.6 nM,770 nM,480
CC1(C)SSC[C@H](NC(=O)[C@@]2(N)Cc3ccc(O)cc3C2)C(=O)N[C@@H](Cc2ccccc2)C(=O)N[C@@H]1C(=O)O,840 nM,340 nM,> 10000 nM,> 29
"CC1(C)SSC[C@H](NC(=O)[C@@H]2Cc3ccc(O)cc3CN2)C(=O)N[C@@H](Cc2ccccc2)C(=O)N[C@@H]1C(=O)O (HELM PEPTIDE1{[O=C([C@@H]1Cc2ccc(O)cc2CN1)[*:2]].C.F.[Pen]}$PEPTIDE1,PEPTIDE1,2:R3-4:R3$$$V2.0)",> 10000 nM,–,–,–
"CC1(C)SSC[C@H](NC(=O)C2(N)CCc3cc(O)ccc3C2)C(=O)N[C@@H](Cc2ccccc2)C(=O)N[C@@H]1C(=O)O (single isomer, unassigned)",310 nM,340 nM,4300 nM,13
CC1(C)SSC[C@H](NC(=O)[C@H]2NCC[C@H]2c2ccc(O)cc2)C(=O)N[C@@H](Cc2ccccc2)C(=O)N[C@@H]1C(=O)O,720 nM,75 nM,12000 nM,160
